Screening data (PubChem)
PTEN del growth – PTEN-deleted cell growth suppression; viability, % at 10 µM; HCT116 PTEN-null viability, CellTiter-Glo, 60 h; hits give low values; 140,000 tested, 1.2% active;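 active means viability at or below a set limit, 4 SD under the median of all tested compounds, cut at about 3.7% in these data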;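 further: PTEN knockout HCT116 line with beta catenin targeted HCT116 as companion control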
PMI act – activators of human phosphomannose isomerase; purified human PMI, coupled resazurin fluorescence, 20 min; hits give high values; 1 = vehicle control, 0 substrate-free wells; activation factor at 20 µM; 190,000 tested, 0.005% active;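 active means activation factor of 2 or more at 20 µM, relative to plate controls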
Target sequence (P34949 whole entry, looked up): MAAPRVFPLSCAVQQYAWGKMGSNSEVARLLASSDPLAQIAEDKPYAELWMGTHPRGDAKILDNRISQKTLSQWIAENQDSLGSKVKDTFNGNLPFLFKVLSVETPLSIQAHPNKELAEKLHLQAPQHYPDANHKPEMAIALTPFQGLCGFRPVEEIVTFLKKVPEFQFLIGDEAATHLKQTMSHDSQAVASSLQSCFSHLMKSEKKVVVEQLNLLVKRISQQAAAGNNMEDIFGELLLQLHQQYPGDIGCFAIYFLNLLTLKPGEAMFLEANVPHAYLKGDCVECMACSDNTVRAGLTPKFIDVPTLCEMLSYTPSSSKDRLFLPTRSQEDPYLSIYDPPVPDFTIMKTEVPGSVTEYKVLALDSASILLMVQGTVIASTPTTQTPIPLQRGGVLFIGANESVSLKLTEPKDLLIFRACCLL
HCT116 bCat-KO – beta-catenin-lacking colon tumor cell growth suppression. 140,000 tested, 1.5% active. HCT116 beta-catenin knockout viability, CellTiter-Glo, 60 h; hits give low values. viability, % at 10 µM. AID 818;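 active means viability at or under a set limit, the compound median less 4 SD, cut at about 6% in these data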;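 further: 0% = Hyamine 1622 control at 20 µM and 100% = untreated cell control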
Lmaj promast – inhibitors of Leishmania major promastigote growth. Leishmania major promastigotes, resazurin fluorescence viability. inhibition, % at 10 µM. 200,000 tested, 9% active. AID 1063; in the data active means inhibition above about 50%;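 further: promastigotes grown with compound for 44 hours at 28 °C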
PMI act hi M6P – PMI (human) activation, high substrate; 190,000 tested, 0.34% active; P34949; activation factor at 20 µM; AID 1216; coupled PMI enzyme assay, resazurin fluorescence, 20 min; hits give high values; 1 = untreated enzyme, 0 = substrate-free blank;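 active means activation factor of 2 or more at 20 µM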
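Test system: Human PMI in coupled enzyme assay | Input: 15 ng/mL PMI | Medium: HEPES-buffered pH 7.4 with magnesium and detergent | Compound: One concentration, 20 µM, in 1% DMSO | Incubation: Enzyme reaction with compound 20 min at room temperature | Detection: Diaphorase-driven resazurin-to-resorufin fluorescence, excitation 544, emission 590 nm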
An asterisk follows results filed as active; x = no result shown. An excerpt weighted towards active compounds, which were near 9.6% of everything screened.

SMILES	PTEN del growth	PMI act	HCT116 bCat-KO	Lmaj promast	PMI act hi M6P
COc1ccc2[nH]c3c(N4CCN(Cc5ccc6c(c5)OCO6)CC4)ncnc3c2c1	8	0.9	11	56*	0.9
O=C(CN1CCN(c2ccccc2)CC1)N1CCc2[nH]c3ccccc3c2C1	72	0.9	71	91*	0.8
CC(=O)Nc1ccc(NC(=O)c2cccc3c2-c2ccccc2C3=O)cc1	x	1	x	78*	1
CCOC(=O)Cc1csc(NC(=O)c2csc3c2CCCC3)n1	32	1	44	7	1
Cc1cccc(C(=O)NC(NC(=S)Nc2ccc(S(N)(=O)=O)cc2)C(Cl)(Cl)Cl)c1 (stereo not drawn)	88	0.8	84	54*	0.8
CCNc1nc(N2CCCC2)nc(N2CCCC2)n1	x	0.9	x	73*	0.9
Cc1ccc(OCC(O)CN2CCN(CC(O)COC(C)C)CC2)c(C(C)(C)C)c1 (stereo not drawn)	95	1	112	77*	1
CCCn1c(NCc2ccc3c(c2)OCO3)nc2ccccc21	91	0.9	82	82*	0.9
COc1ccccc1NC(=O)CCCc1nc(-c2ccc(OC)c(OC)c2)no1	x	0.9	x	-5	0.9
COc1ccc2ccccc2c1/C=N/NC(=O)c1cccc(Br)c1	90	0.9	100	-15	0.9
O=[N+]([O-])c1ccc(N2CCN(S(=O)(=O)c3ccc4ccccc4c3)CC2)cc1NCC1CCCO1 (stereo not drawn)	90	0.9	79	9	0.9
COCCn1c(=NC(=O)c2ccc(S(=O)(=O)N3CCCc4ccccc43)cc2)sc2cc(S(C)(=O)=O)ccc21	81	1	87	100*	1.1
CCn1nnnc1SCC(=O)Nc1nc(-c2cccs2)cs1	82	1.1	93	55*	1.1
O=C1CC(C(=O)Nc2cc(Cl)ccc2Cl)n2ncnc2N1 (stereo not drawn)	x	1.1	x	-6	1.1
CCCC(=O)C1=C(c2ccccc2)C(C#N)(C#N)C(C#N)=C1N	96	1	92	-4	0.7
CN=C(Nc1ccc(Br)cc1)SC1CC(=O)N(c2ccc(OC)cc2)C1=O (stereo not drawn)	x	0.8	x	0	1
Cc1c(C(=O)OCC(C)(C)CN(C)C)oc2ccccc12	95	0.9	95	-4	0.9
CC1(C)CC(=O)C2=C(C1)OC(N)=C(C#N)C2c1cn(-c2ccccc2)nc1-c1ccc(F)cc1 (stereo not drawn)	11	0.8	18	66*	0.9
COc1ccc(NC(NC(=O)c2ccc(OC)cc2)C(Cl)(Cl)Cl)cc1 (stereo not drawn)	88	0.8	76	5	0.8
CC(NC(=O)Cn1nnc(-c2ccncc2)n1)c1ccccc1 (stereo not drawn)	93	1	96	-1	1
Oc1c(CN2CCOCC2)cc(COCc2ccccc2)c2cccnc12	2.8*	0.5	3.7*	100*	0.8
FC(F)(F)c1nnc2c(Sc3ccccc3)nc3ccc(Cl)cc3n12	4	1	3.6*	8	1
O=C(NC(=S)Nc1ccccc1)c1csnn1	105	1.1	103	-2	1.1
CCCn1c(C)cc(C(=O)COC(=O)c2ccc[nH]c2=O)c1C	83	1	88	-2	0.9
CCOC(=O)C1CCN(CC(O)COc2ccc(C(C)=O)cc2)CC1 (stereo not drawn)	99	1.1	97	92*	1
SMILES	PTEN del growth	PMI act	HCT116 bCat-KO	Lmaj promast	PMI act hi M6P
O=C(/C=C/c1cn(-c2ccccc2)nc1-c1cccnc1)c1ccco1	x	0.9	x	100*	0.9
CCCC(C(=O)NC(C)(C)C)N(C(=O)c1snc(C(N)=O)c1N)c1ccc2c(c1)OCCO2 (stereo not drawn)	x	1.1	x	52*	1.1
N#C/C(=C\C1CC2C=CC1C2)c1nc2ccccc2[nH]1 (stereo not drawn)	68	0.9	83	56*	1
Cc1c(C(=O)N2CCc3ccccc3C2)oc2ccc(S(=O)(=O)N3CC(C)CC(C)C3)cc12 (stereo not drawn)	58	0.7	56	1	0.8
N=c1n(CCO)c2ccccc2n1CCOc1ccc(Cl)cc1Cl	1.6*	1	1.7*	98*	1
Cc1cc(C)nc(NC(=S)Nc2cccc(Cl)c2Cl)c1	x	0.9	x	1	1
O=C(CC1CC2CCC1C2)Nc1nc(-c2ccccn2)cs1 (stereo not drawn)	x	1	x	100*	0.7
COc1ccc(-c2nc(-c3cccc([N+](=O)[O-])c3O)cc(=O)o2)cc1OC	92	1	96	-6	1
Cc1sc2nc(CN3CCCCC3)nc(Nc3ccc4c(c3)OCCO4)c2c1C	x	1.1	x	28	1
O=C(Nc1ccc2c(c1)OCO2)C1CCCCN1S(=O)(=O)c1ccccc1 (stereo not drawn)	100	0.8	85	65*	0.9
CCOc1ccc(CN(C)CC(=O)Nc2cccc(S(=O)(=O)N(C)c3ccccc3)c2)cc1	x	1	x	74*	0.9
O=C(NCCN1CCOCC1)c1csc2c1CCCCC2	91	0.9	84	-1	1
Cc1ccc(-n2ncc(C(=O)Nc3ccc(Cl)cc3)c2C2CCNCC2)cc1C	x	1.2	x	99*	1.2
CN=C(Nc1ccc(C)c(C)c1)SC1CC(=O)N(c2ccc(OC)cc2)C1=O (stereo not drawn)	x	0.8	x	74*	0.9
CO[C@@H]1O[C@@H]2COC(c3ccccc3)O[C@@H]2[C@@H](OC)[C@@H]1O (stereo partly drawn)	98	1	96	-3	1
NC(N)=NCCC[C@H](NC(=O)OCc1ccccc1)C(=O)O	93	1	106	29	1
CCSc1ccc2nnc(-c3cccc(F)c3)n2n1	90	1	95	7	2*
O=C(NCCCCNC(=O)c1ccc(Br)s1)c1ccc(Br)s1	101	1.1	103	-1	1.1
CC(=O)c1cccc(NC(=S)NCCCCc2ccccc2)c1	80	1	80	0	1.1
Nc1nc2nc(-c3cccs3)cc(C(F)(F)F)n2n1	x	1	x	-4	1.1
c1ccc(-c2nc(NCCCn3ccnc3)c3ccccc3n2)cc1	x	0.9	x	54*	0.9
COc1ccc(C(=S)N2CCN(C)CC2)cc1Br	97	1.1	95	92*	1.1
COc1cc(/C=C2\C(=O)N(CCC#N)N=C2C)ccc1OCC(=O)Nc1ccccc1	98	0.7	96	60*	0.7
Cc1noc(NS(=O)(=O)c2ccc(NC(=O)CSc3nc4ccccc4[nH]3)cc2)c1C	118	1	98	-7	1
CCOC(=O)c1sc(NC(=O)c2ccc(Br)o2)cc1C	91	0.9	97	23	0.8
